This is an account of results in ChEMBL document CHEMBL1765008, “Fused heterocyclic amido compounds as anti-hepatitis C virus agents” (Bioorg Med Chem, 2011).

pEC50: −log10 of the molar value.

The test system of one assay is Hepatitis C virus. In words: Antiviral activity against Hepatitis C virus assessed as inhibition of viral replication after 24 hrs by cell based luciferase reporter gene assay. It is filed as functional, organism-based. The note with it: Hepacivirus hominis, 72 h, in the assay text read “after 3 days” for “after 24 hrs”. The procedure, abridged:
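Subgenomic HCV RNA replicon cells carrying luciferase (LucNeo#2), maintained in DMEM with 10% FBS, antibiotics and 1 mg/ml geneticin. Seeded at 50,000 cells/ml without geneticin and incubated 24 h. Medium then replaced with medium containing serial compound dilutions for 3 days. Cells washed with PBS and lysed for 10 min; luciferase activity in the lysate read by luminometer.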
For orientation: A reporter such as luciferase makes a cellular process visible.

In assay [1] the test system is Bovine viral diarrhea virus 1. The assay can be described thus: Antiviral activity against Bovine viral diarrhea virus assessed as inhibition of viral replication after 24 hrs by cell based luciferase reporter gene assay. It is filed as functional, organism-based. Conditions: Bovine viral diarrhea virus isolates and strains.

With `CCCCn1c(=O)c2ccccc2c2cc(C(O)(C(F)(F)F)C(F)(F)F)ccc21`, the pEC50 (commonly −log10 of the EC50, conventionally taken in molar units) in the assay on Hepatitis C virus is 5.49. For `CCCCn1c(=O)c2cc(OC)ccc2c2c(OC)c(C(O)(C(F)(F)F)C(F)(F)F)cc(OC)c21`, the pEC50 in the assay on Hepatitis C virus is 5.21. On the same count and under the same terms, the result for `CCCCn1c(=O)c2cc(OC)ccc2c2cc(C(O)(C(F)(F)F)C(F)(F)F)c3c(c21)OCO3` reads 7.30; that for `CCCCn1c(=O)c2ccccc2c2c(OC)c(C(O)(C(F)(F)F)C(F)(F)F)ccc21`, 5.14. On the same count and under the same terms, the result for `CCCCn1c(=O)c2c(OC)cccc2c2cc(C(O)(C(F)(F)F)C(F)(F)F)ccc21` reads 5.00; that for `CCCCn1c(=O)c2ccccc2c2cc(C(O)(C(F)(F)F)C(F)(F)F)c(OC)cc21`, 5.47. Take `CCCCn1c(=O)c2ccccc2c2cc(C(O)(C(F)(F)F)C(F)(F)F)c(F)cc21`: the pEC50 in the assay on Hepatitis C virus was 5.28. Still for that read-out and setting: the value for `CCCCn1c(=O)c2ccccc2c2cc(C(O)(C(F)(F)F)C(F)(F)F)cc(F)c21` was 5.62; that for `CCCCn1c(=O)c2ccccc2c2cc(C(O)(C(F)(F)F)C(F)(F)F)c(C)cc21` was 5.25. The same measure, in the same setting: the value for `CCCCn1c(=O)c2ccccc2c2cc(C(O)(C(F)(F)F)C(F)(F)F)cc(C)c21` was 5.68; that for `CCCCn1c(=O)c2ccccc2c2cc(C(O)(C(F)(F)F)C(F)(F)F)cc(OC)c21` was 5.96; that for `CCCCn1c(=O)c2cc(OC)ccc2c2cc(C(O)(C(F)(F)F)C(F)(F)F)ccc21` was 6.01. In the case of `CCCCn1c(=O)c2ccc(OC)cc2c2cc(C(O)(C(F)(F)F)C(F)(F)F)ccc21`, the pEC50 in the assay on Hepatitis C virus is 4.78.

Take `CCCCn1c(=O)c2cccc(OC)c2c2cc(C(O)(C(F)(F)F)C(F)(F)F)ccc21`: the pEC50 in the assay on Hepatitis C virus was 5.30. Regarding `CCCCn1c(=O)c2ccccc2c2c(OC)c(C(O)(C(F)(F)F)C(F)(F)F)cc(OC)c21`, the pEC50 in the assay with Hepatitis C virus was 5.24.

As to `CCCCn1c(=O)c2ccccc2c2cc(C(O)(C(F)(F)F)C(F)(F)F)c(OC)c(OC)c21`, the pEC50 in the assay on Hepatitis C virus was 5.59. For the molecule `CCCCn1c(=O)c2cc(OC)ccc2c2cc(C(O)(C(F)(F)F)C(F)(F)F)c(OC)cc21`, the pEC50 in the assay on Hepatitis C virus is 6.74. Consider `CCCCn1c(=O)c2cc(OC)ccc2c2cc(C(O)(C(F)(F)F)C(F)(F)F)cc(OC)c21`, for which, in the assay on Hepatitis C virus, the pEC50 is 6.29. The same measure, in the same setting: the value for `CCCCn1c(=O)c2cc(OC)ccc2c2cc(C(O)(C(F)(F)F)C(F)(F)F)c(OC)c(OC)c21` was 5.74; that for `CCCCn1c(=O)c2ccccc2c2cc(C(O)(C(F)(F)F)C(F)(F)F)c3c(c21)OCO3` was 6.54; that for `CCCCn1c(=O)c2cc3c(cc2c2cc(C(O)(C(F)(F)F)C(F)(F)F)ccc21)OCO3` was 5.64. As for `CCCCn1c(=O)c2ccccc2c2c(OC)c(C(O)(C(F)(F)F)C(F)(F)F)c3c(c21)OCO3`, in the assay on Hepatitis C virus, the pEC50 is 5.01.

For the molecule `CCCCn1c(=O)c2cc(OC)ccc2c2c(OC)c(C(O)(C(F)(F)F)C(F)(F)F)c3c(c21)OCO3`, the pEC50 in the assay with Hepatitis C virus was 4.92. On to `CCCCn1c(=O)c2cc3c(cc2c2cc(C(O)(C(F)(F)F)C(F)(F)F)c4c(c21)OCO4)OCO3`, for which, in the assay with Hepatitis C virus, the pEC50 is 5.76. With `Cc1ncc2c3ccccc3n(C)c2c1C`, in assay [1], the pEC50 was 8.46.

As for `COCCn1c(=O)c2ccccc2c2cc(C(O)(C(F)(F)F)C(F)(F)F)ccc21`, the pEC50 in the assay on Hepatitis C virus was 5.27. Same read-out and setting: the value for `O=c1c2ccccc2c2cc(C(O)(C(F)(F)F)C(F)(F)F)ccc2n1Cc1ccc2ccccc2c1` was 5.06.
